Results published in ChEMBL document CHEMBL1126690, “2'-substituted chalcone derivatives as inhibitors of interleukin-1 biosynthesis” (J Med Chem, 1993).

Species: Homo sapiens
Assay: (§1) Inhibition of the production of Interleukin-1-beta from human peripheral blood monocytes stimulated with lipopolysaccharide (LPS) at 10 uM
Assay type: functional

SMILES	inhibition at 10 µM
O=C(O)c1ccccc1C(=O)/C=C/c1ccccc1	37%
O=C(/C=C/c1ccccc1)c1ccc([N+](=O)[O-])cc1	0%
COc1cc(OC)c(C(=O)/C=C(\C)c2ccccc2)c(OC)c1	0%
COC(=O)c1ccc(C(=O)/C=C/c2ccccc2)cc1	5%
COc1cc(OC)c(C(=O)C=C(c2ccccc2)c2ccccc2)c(OC)c1	0%
CCOc1ccc(C(=O)/C=C/c2ccccc2)cc1	15%
COc1ccc(C(=O)/C=C/c2ccccc2)cc1OC [3',4'-DIMETHOXYCHALCONE]	44%
COc1ccc(C(=O)/C=C/c2ccccc2)cc1 [4'-METHOXYCHALCONE]	29%

Species: Homo sapiens
Assay: (§2) Inhibition of the production of Interleukin-1-beta from human peripheral blood monocytes stimulated with lipopolysaccharide (LPS)
Assay type: functional
Summary of the method: (§3)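 Human monocytes elutriated from whole blood, 2×10^6 cells/well in RPMI 1640 + 5% FBS. Drug in DMSO (1.0 μL) added, 60 min preincubation, then LPS (Salmonella typhimurium; 1.0 μg/mL stock, 20 μL/well). After 20 h, supernatant IL-1β by ELISA; MTT viability on cells.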

SMILES	Inhibition
COc1cc(OC)c(C(/C=C/c2ccccc2)=N/O)c(OC)c1	34%

Species: Homo sapiens
Assay: as §2
Assay type: functional
Summary of the method: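 Drug in DMSO (1.0 μL) added, 60 min preincubation, then LPS (Salmonella typhimurium; 1.0 μg/mL stock, 20 μL/well). After 20 h, supernatant IL-1β by ELISA; MTT viability on cells.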

SMILES	IC50
COC(=O)c1cccc(/C=C/C(=O)c2c(OC)cc(OC)cc2OC)c1	1650 nM
COC(=O)c1ccccc1C(=O)/C=C/c1ccc(C(=O)Nc2nccs2)cc1	2030 nM
COc1cc(OC)c(C(=O)/C=C/c2ccc(C(=O)N(C)c3nccs3)cc2)c(OC)c1	1010 nM
COc1cc(OC)c(C(=O)/C=C/c2ccncc2)c(OC)c1	592 nM
COc1cc(OC)c(C(=O)/C=C/c2ccccn2)c(OC)c1	596 nM
COc1cc(OC)c(C(=O)/C=C/c2cccnc2)c(OC)c1	1330 nM
COc1cc(OC)c(C(=O)/C=C/c2cccc(C(=O)Nc3nccs3)c2)c(OC)c1	503 nM
COc1cc(OC)c(C(=O)/C=C/c2cccc(C(=O)O)c2)c(OC)c1	6760 nM
COc1cc(OC)c(C(=O)/C=C/c2cccc(C(=O)Nc3cccnc3)c2)c(OC)c1	1630 nM
COc1cc(OC)c(C(=O)/C=C/c2ccc(C(=O)N(C)C)cc2)c(OC)c1	2800 nM
COc1cccc(/C=C/C(=O)c2c(OC)cc(OC)cc2OC)c1	1800 nM
COc1cc(OC)c(C(=O)/C=C/c2ccnc3ccccc23)c(OC)c1	311 nM
COc1cc(OC)c(C(=O)/C=C/c2ccc(C(N)=O)cc2)c(OC)c1	1790 nM
COc1cc(OC)c(C(=O)/C=C/c2ccc(C(=O)Nc3nccs3)cc2)c(OC)c1	355 nM
COc1cc(OC)c(C(=O)/C=C/c2c(F)cccc2F)c(OC)c1	1290 nM
COc1cc(OC)c(C(=O)/C=C/c2ccc(C(=O)Nc3cccnc3)cc2)c(OC)c1	793 nM
COC(=O)c1ccccc1C(=O)/C=C/c1ccccc1	1950 nM
COc1cc(OC)c(C(=O)/C=C/c2nccn2C)c(OC)c1	3800 nM
COc1cc(OC)c(C(=O)/C=C/c2cnccn2)c(OC)c1	693 nM
COC(=O)c1ccc(/C=C/C(=O)c2c(OC)cc(OC)cc2OC)cc1	1930 nM

Second part, the compound after the results:

IC50	SMILES
6200 nM	O=C(/C=C/c1ccccc1)c1ccccn1
1520 nM	O=C(/C=C/c1ccccc1)c1ccccc1[N+](=O)[O-]
5750 nM	O=C(/C=C/c1ccccc1)c1cccs1
5400 nM	COc1cc(OC)c(C(O)/C=C/c2ccccc2)c(OC)c1 (configuration not stated)
5170 nM	COc1cc(OC)c(C(=O)/C(C)=C/c2ccccc2)c(OC)c1
2230 nM	COc1ccccc1C(=O)/C=C/c1ccccc1
2000 nM	COc1cccc(/C=C/C(=O)c2ccccc2)c1OC
609 nM	CCOc1ccccc1C(=O)/C=C/c1ccccc1
748 nM	O=C(/C=C/c1ccccc1)c1ccccc1C(F)(F)F
1770 nM	CN(C)c1ccccc1C(=O)/C=C/c1ccccc1
2230 nM	O=C(/C=C/c1ccccc1)c1ccccc1OCc1ccccc1
1730 nM	CC(=O)Nc1ccccc1C(=O)/C=C/c1ccccc1
1840 nM	COc1cc(C(=O)/C=C/c2ccccc2)cc(OC)c1OC
577 nM	COc1cc(OC)c(C(=O)/C=C/c2cccc(C(=O)Nc3ccccc3)c2)c(OC)c1
1670 nM	COc1cccc(C(=O)/C=C/c2ccccc2)c1OC
6230 nM	COc1cc(OC)c(C(=O)/C=C/c2ccc(C(=O)O)cc2)c(OC)c1
1150 nM	COc1cccc(OC)c1C(=O)/C=C/c1ccccc1
1710 nM	COc1ccc(C(=O)/C=C/c2ccccc2)c(OC)c1OC
5500 nM	CN(C)C(=O)c1ccccc1C(=O)/C=C/c1ccccc1
1660 nM	O=C(/C=C/c1ccccc1)c1ccccc1Br
6500 nM	Cc1cc(C)c(C(=O)/C=C/c2ccccc2)c(C)c1
803 nM	COc1cc(OC)c(C(=O)/C=C/c2ccc(C(=O)Nc3ccccc3)cc2)c(OC)c1
2330 nM	COc1ccc(/C=C/C(=O)c2ccccc2)cc1OC
5850 nM	O=C(/C=C/c1ccccc1)c1ccccc1NS(=O)(=O)C(F)(F)F
1650 nM	CCOc1ccccc1C(=O)/C=C/c1ccncc1
1080 nM	O=C(/C=C/c1ccccc1)c1c(Cl)cccc1Cl
1410 nM	O=C(/C=C/c1ccccc1)c1c2ccccc2cc2ccccc12
4300 nM	O=C(/C=C/c1ccccc1)c1ccccc1O [2'-HYDROXYCHALCONE]
6130 nM	O=C(/C=C/c1ccccc1)c1ccc(O)cc1 [4'-HYDROXYCHALCONE]
6280 nM	O=C(/C=C/c1ccccc1)c1ccccc1 [CHALCONE]

Species: Homo sapiens
Assay: Inhibition of the production of Interleukin-1-beta from human peripheral blood monocytes stimulated with lipopolysaccharide (LPS).
Assay type: functional
Summary of the method: as §3

IC50	SMILES
1250 nM	COc1cc(OC)c(C(=O)/C=C/c2ccccc2)c(OC)c1

Species: Homo sapiens
Assay: as §1
Assay type: functional
Summary of the method: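 Elutriated human monocytes in RPMI 1640 + 5% FBS, drug added in DMSO 60 min before LPS (Salmonella typhimurium). Tested at 10 μM, the highest concentration assayed. After 20 h, supernatant IL-1β measured by ELISA in duplicate; percent inhibition vs control; MTT viability checked.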

SMILES	inhibition at 10 µM
COc1cc(C(=O)/C=C/c2ccc(N(C)C)cc2)cc(OC)c1OC	0%
CS(=O)(=O)Nc1ccccc1C(=O)/C=C/c1ccccc1	0%
COc1cc(OC)c(C/C=C/c2ccccc2)c(OC)c1	0%
COc1cc(OC)c(C(=O)CCc2ccccc2)c(OC)c1	0%
O=C(Nc1nccs1)c1ccc(/C=C/C(=O)c2ccccc2C(=O)O)cc1	22%
COc1cc(OC)c(C(=O)NCc2ccccc2)c(OC)c1	0%
COc1cc(OC)c(NC(=O)/C=C/c2ccccc2)c(OC)c1	0%
COc1cc(OC)c(C(=O)c2ccc(-c3ccccc3)cc2)c(OC)c1	26%

System: Mus musculus
Assay: In vivo activity expressed as percentage survival at 600 mg/kg in mouse septic shock model
Assay type: functional
Summary of the method: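 Female C57Bl/6 mice (18–20 g), groups of 10, given LPS ip (E. coli 0127:B8, in 0.9% saline, 40 mg/kg). Compound in 0.25% methylcellulose (beadmilled 60 min) dosed orally by gavage 20 min later (0.1 mL/g), then every 4 h for 24 h; vehicle controls. Deaths recorded over 3 days; percent survival, χ² at p<0.05, mean of three experiments.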

SMILES	survival at 600 mg/kg
COC(=O)c1ccccc1C(=O)/C=C/c1ccc(C(=O)Nc2nccs2)cc1	30%
COc1cc(OC)c(C(=O)/C=C/c2ccc(C(=O)Nc3nccs3)cc2)c(OC)c1	55%
COc1cc(OC)c(C(=O)/C=C/c2ccc(C(=O)Nc3cccnc3)cc2)c(OC)c1	50%
COC(=O)c1ccccc1C(=O)/C=C/c1ccccc1	20%
